20 compounds from PubChem BioAssay can be followed below.

The other results are listed elsewhere or left out. Calls of active or inactive are those of the source.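 Rule for the calls, unless noted: active = signal rise of 40% or more at 20 µM, treated as a fluorescence artifact; inactive = the rest.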

The nature of one test: Rh110 fluorescence interference by putative Apaf-1 inhibitors, confirmation, artefact control for Apaf-1 inhibitor project, biochemical, 20 µM (AID 504615). The settings on record: quenched caspase reaction, at 20 µM, active compounds read high.
On to `CN1CCN(c2ccccc2NC(=O)COc2ccc(C3CCCCC3)cc2)CC1`, for which the activation (fluorescence interference) is 2.41% (inactive).
Same read-out and setting: to `COCC(C)OC(=O)c1c(N)n(CCCN2CCOCC2)c2nc3ccccc3nc12` (configuration not stated) belongs 0.94% (inactive); to `CCOC(=O)C1CCN(C(=O)c2cccc(S(=O)(=O)N(CC)c3ccccc3)c2)CC1`, 5.38% (inactive).
The same measure, in the same setting: to `Cc1ccc(S(=O)(=O)N2CCN(C(=O)c3ccccc3-c3nc4ccccc4s3)CC2)c(C)c1` belongs 4.66% (inactive); to `C#CCOCCOCCOCCNc1nc(N2CCN(C(=O)C([C@@H](C)O)n3cc([C@@H](N)CCCCN)nn3)CC2)nc(N2CCN(C(=O)[C@H](CCCCN)n3cc(CN)nn3)CC2)n1` (some centres not stated), -7.33% (inactive).
`c1ccc(C[C@H]2CNCCN2CCC23CC4CC(CC(C4)C2)C3)cc1`: the activation (fluorescence interference) is -3.75% (inactive).
On the same count and under the same terms, to `Cc1cc2oc3ccc(NCCC4CCCN4C)cc3c(=O)c2cc1C` (configuration not stated) belongs 4.87% (inactive); to `Nc1ccc2nn(-c3ccc(Cl)cc3)nc2c1`, 0.47% (inactive).
Still for that read-out and setting: to `COc1ccc(NC(=O)CN(Cc2ccccc2)S(C)(=O)=O)cc1OC` belongs 2.48% (inactive); to `O=C(N/N=C\c1cccnc1)c1cc(-c2ccccc2)nc2c(Cl)cccc12`, 2.87% (inactive).
On the same count and under the same terms, to `Cc1ccc(-c2ccc(/C=N/NC(=O)CN3CCOCC3)o2)cc1[N+](=O)[O-]` belongs -3.95% (inactive).

A short description of another test: Peg3 promoter reporter inhibitors, retest, confirmation, cell-based, HeLa, luciferase reporter, single concentration (AID 602417;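 active = at 20 µM dose, 40% or more inhibition averaged across four replicates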). Particulars: HeLa PEG-Prom luciferase reporter, luminescence, overnight; at 20 µM; active compounds read high.
Take `Cc1cccc(NC(=O)c2nc(S(=O)(=O)Cc3ccccc3)ncc2Cl)c1`: the inhibition is 98.3% (active).
The same measure, in the same setting: to `COc1cccc(/C=N/Nc2cc(C)nc(-c3ccccc3O)n2)c1O` belongs 94.4% (active).
Still for that read-out and setting: to `CN(C)CC(O)COc1ccc(C(C)(C)c2ccc(OCC(O)CN(C)C)cc2)cc1` (configuration not stated) belongs 53% (active).

The nature of another test: inhibitors of PAF-induced NF-kB signaling, retest, confirmation, cell-based, GFP fluorescence, single concentration (AID 602472; in the data active = inhibition above about 40%;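 note: stimulus PAF is a Pseudomonas aeruginosa filtrate and not platelet activating factor; plate controls were DMSO wells with stimulus for no effect and unstimulated DMSO wells for full effect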). The settings on record: KKLEB CF airway cells, overnight, at 5 µM, active compounds read high. Put shortly:
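Material: KKLEB immortalized cystic fibrosis airway epithelial cells with NFkB-GFP reporter; Buffer or medium: medium with 2% FBS for cells, serum-free medium for stimulus; Times: 2 h pretreatment, overnight stimulation; Signal: GFP fluorescence; Compound dosing: 5 µM single dose.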
For the compound `O=C(Nc1ccc(C(=O)N2CCOCC2)cc1)Nc1cccc(C(F)(F)F)c1`, the inhibition was 58.5% (active).
`CC(=O)Nc1ccc(NC(=O)C(C)OC(=O)c2ccccc2C(=O)c2ccc(Cl)c([N+](=O)[O-])c2)cc1` (configuration not stated): the inhibition was 72.6% (active).
Same read-out and setting: to `Cc1cccc(NC(=O)c2nc(S(=O)(=O)Cc3ccccc3)ncc2Cl)c1` belongs 96.7% (active).

The nature of a further test: HIF-2a reporter inhibitor retest, confirmation, luminescence, 786-0 RCC cells (AID 651580;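 active = mean inhibition across four replicates of at least 40 percent at the single tested concentration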). The settings on record: HIF-2a luciferase reporter luminescence, overnight, at 18.8 µM, active compounds read high. For orientation: Reporter assays use an easily measured gene product as a stand-in for the process of interest.
`CCN(CC)S(=O)(=O)c1ccc(NC(=O)c2cccnc2Cl)c(NC(=O)c2cccnc2Cl)c1`: the inhibition is 91.6% (active).
Turning to `Cc1ccc(CS(=O)(=O)c2ncc(Cl)c(C(=O)Nc3nnc(C)s3)n2)cc1`, the inhibition was 31.5% (inactive).
Same read-out and setting: to `CC1CCCCC1NC(=O)/C(C#N)=C/C=C/c1ccccc1[N+](=O)[O-]` (configuration not stated) belongs 50.3% (active); to `Cc1cccc(NC(=O)c2nc(S(=O)(=O)Cc3ccccc3)ncc2Cl)c1`, 100% (active); to `Cc1[nH]c(=O)c(C(=O)/C=C/c2ccccc2)c2c1CCCC2`, 81.1% (active).

As usually defined, the inhibition is the relative decrease from the control value, in per cent.
